The values below come from ChEMBL document CHEMBL5032493, “Synthesis and Evaluation of PPARδ Agonists That Promote Osteogenesis in a Human Mesenchymal Stem Cell Culture and in a Mouse Model of Human Osteoporosis” (J Med Chem, 2021).

In data set [1] the test system is COS-7 (Chlorocebus aethiops). Nature of the data set: Cytotoxicity against COS-7 cells expressing human PPARdelta assessed as morphological changes at lower concentration by microscopy analysis. Conditions: monkey.
Data set [2] concerns Mus musculus. As to the kind of experiment: Antiosteoporotic activity against OVX-induced bone loss C57BL/6 mouse model assessed as increase in ratio of bone volume to total volume at 10 mg/kg, po for 6 weeks by microcomputed tomography method relative to sham treated control. It is filed as functional, organism-based. The gist of the method:
(§1)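 Female C57BL/6 mice ovariectomized at 12 weeks of age; sham-operated group kept ovaries intact. After recovery, daily oral gavage of compound or vehicle for 6 weeks, sacrifice at 22 weeks of age. Distal femur trabecular structure analysed by micro-computed tomography, including bone volume/total volume, compared with sham mice; GW0742 as positive control.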

Data set [3] can be described thus: Cytotoxicity against human HEK293T/17 cells assessed as reduction in cell viability at 10 to 100 uM measured after 24 hrs by MTT assay. As to conditions: hek293t/17, 24 h, dose 10-100 µM. The data set is classed as cell-based. The gist of the method:
(§2)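 HEK 293T/17 cultures exposed to agent for 24 h or 72 h; viability by MTT. Controls: H2O2 (toxic positive), plain medium, vehicle at 0.1% DMSO corresponding to the 100 μM dose; doses by serial dilution in medium. Quadruplicate (N = 4), mean with SD; two-tailed P versus 0 μM. Viability <70% taken as relevant to human toxicity.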

Data set [4] relates to Mesenchymal stem cells. Nature of the data set: Induction of adipogenesis differentiation in human Mesenchymal stem cells at 20 uM incubated for 21 days by […] staining-based microscopic analysis. It is filed as functional, cell-based. Conditions: time 21.0 day.
The target of data set [5] is T1, Peroxisome proliferator-activated receptor gamma (Homo sapiens, UniProt P37231).
T1 sequence (P37231 whole entry): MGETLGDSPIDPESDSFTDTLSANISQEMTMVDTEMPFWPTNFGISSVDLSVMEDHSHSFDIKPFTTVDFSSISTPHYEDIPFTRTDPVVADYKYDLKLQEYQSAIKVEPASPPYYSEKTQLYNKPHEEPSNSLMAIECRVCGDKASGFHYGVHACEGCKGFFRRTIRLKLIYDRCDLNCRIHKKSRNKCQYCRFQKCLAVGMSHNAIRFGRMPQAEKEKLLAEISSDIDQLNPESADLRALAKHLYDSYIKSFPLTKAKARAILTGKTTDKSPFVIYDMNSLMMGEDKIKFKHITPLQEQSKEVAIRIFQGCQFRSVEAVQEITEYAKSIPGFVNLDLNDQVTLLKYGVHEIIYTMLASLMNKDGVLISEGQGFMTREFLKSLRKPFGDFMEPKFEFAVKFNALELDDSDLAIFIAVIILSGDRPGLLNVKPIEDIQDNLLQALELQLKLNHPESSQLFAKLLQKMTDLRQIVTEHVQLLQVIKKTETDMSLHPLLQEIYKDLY
Nature of the data set: Agonist activity at human PPARgamma transfected in COS-7 cells assessed luciferase activity measured after 24 hrs by cell based luciferase transactivation assay.

The test system of data set [6] is Mesenchymal stem cells. As to the kind of experiment: Induction of osteogenesis differentiation in human Mesenchymal stem cells at 20 uM incubated for 21 days by Alizarin Red S staining-based microscopic analysis. It is filed as functional, cell-based. Conditions: time 21.0 day.
A short description of data set [7]: Cytotoxicity against human HEK293T/17 cells assessed as reduction in cell viability at 10 to 100 uM measured after 72 hrs by MTT assay. The data set is classed as cell-based. As to conditions: hek293t/17, 72 h, dose 10-100 µM. Put shortly: as §2
Data set [8] has as its system Mus musculus. Nature of the data set: Antiosteoporotic activity against OVX-induced bone loss C57BL/6 mouse model assessed as increase in trabecular bone density at 10 mg/kg, po for 6 weeks by microcomputed tomography method relative to sham treated control. The data set is classed as functional, organism-based. The gist of the method: as §1
The test system of data set [9] is Mesenchymal stem cells. Nature of the data set: Cytotoxicity against human Mesenchymal stem cells expressing human PPARdelta assessed as morphological changes at 50 uM by microscopy analysis. It is filed as cell-based.
Data set [10] has as its system Mesenchymal stem cells. Nature of the data set: Induction of osteogenesis differentiation in human Mesenchymal stem cells at 10 uM incubated for 21 days by Alizarin Red S staining-based microscopic analysis. It is filed as functional, cell-based. Conditions: time 21.0 day.
Data set [11] is described as follows: Toxicity in OVX-induced bone loss C57BL/6 mouse model assessed as change in behaviour at 10 mg/kg, po for 6 weeks. It is filed as organism-based. As to conditions: in vivo, 1008 h. Put shortly: (§3)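 OVX C57BL/6 females (surgery at 12 weeks, sham controls) dosed daily by oral gavage for 6 weeks. Gross toxicity monitored during dosing as weight, behaviour, eating and other habits versus controls.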

Data set [12] concerns Mesenchymal stem cells. As to the kind of experiment: Induction of osteogenesis differentiation in human Mesenchymal stem cells at 1 uM incubated for 21 days by Alizarin Red S staining-based microscopic analysis. As to conditions: time 21.0 day. The data set is classed as functional, cell-based.
The target in data set [13] is T2, Peroxisome proliferator-activated receptor delta (Homo sapiens, UniProt Q03181).
T2 sequence (Q03181 whole entry): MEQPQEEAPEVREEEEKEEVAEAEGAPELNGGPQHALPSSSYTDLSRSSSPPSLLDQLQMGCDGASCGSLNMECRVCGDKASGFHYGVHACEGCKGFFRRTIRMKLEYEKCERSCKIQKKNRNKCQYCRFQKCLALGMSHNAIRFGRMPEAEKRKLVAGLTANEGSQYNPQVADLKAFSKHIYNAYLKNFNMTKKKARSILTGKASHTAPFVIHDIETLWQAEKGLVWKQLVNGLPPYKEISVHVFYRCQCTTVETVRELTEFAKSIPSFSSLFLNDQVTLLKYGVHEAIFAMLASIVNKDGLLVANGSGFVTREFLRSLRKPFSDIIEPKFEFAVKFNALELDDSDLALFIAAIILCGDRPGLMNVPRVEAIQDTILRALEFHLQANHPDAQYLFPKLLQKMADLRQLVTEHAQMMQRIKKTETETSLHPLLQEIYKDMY
Nature of the data set: Agonist activity at human PPARdelta transfected in COS-7 cells assessed luciferase activity measured after 24 hrs by cell based luciferase transactivation assay.

Data set [14] deals with L929. As to the kind of experiment: Cytotoxicity against mouse L929 cells assessed as reduction in cell viability at 1 to 100 uM measured after 72 hrs. As to conditions: l929, 72 h, dose 1-100 µM. It is filed as cell-based.
A short description of data set [15]: Glutathione reactivity at pH 7.4 assessed as compound remaining measured after 24 hrs by LC-MS/MS method. The data set is classed as physicochemical. Conditions: pH 7.4, 24 h. Put shortly:
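Substrate incubated in triplicate with 10-fold excess glutathione in pH 7.4 phosphate buffer containing 50% methanol at 25 °C for up to 24 h. Substrate loss followed at several time points by LC-MS/MS, which also confirmed the structure of glutathione conjugates.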

The subject of data set [16] is Mesenchymal stem cells. As to the kind of experiment: Induction of adipogenesis differentiation in human Mesenchymal stem cells at 1 uM incubated for 21 days by […] staining-based microscopic analysis. As to conditions: time 21.0 day. It is filed as functional, cell-based.
The subject of data set [17] is L929. Nature of the data set: Cytotoxicity against mouse L929 cells assessed as reduction in cell viability at 100 uM. It is filed as cell-based. Conditions: l929, 100 µM.
The nature of data set [18]: Toxicity in OVX-induced bone loss C57BL/6 mouse model assessed as change in eating at 10 mg/kg, po for 6 weeks. The data set is classed as organism-based. As to conditions: in vivo, 1008 h. The gist of the method: as §3
The subject of data set [19] is Mus musculus. As to the kind of experiment: Antiosteoporotic activity against OVX-induced bone loss C57BL/6 mouse model assessed as increase in microarchitectures at 10 mg/kg, po for 6 weeks by microcomputed tomography method relative to sham treated control. It is filed as functional, organism-based. Put shortly: as §1
For data set [20], the system named is PPARdelta (human, expressed in COS-7 cells). As to the kind of experiment: Cell toxicity index, ratio of CT50 to EC50 for agonist activity at human PPARdelta expressed in COS-7 cells. As to conditions: monkey.
In data set [21] the target is T3, Peroxisome proliferator-activated receptor alpha (Homo sapiens, UniProt Q07869).
T3 sequence (Q07869 whole entry): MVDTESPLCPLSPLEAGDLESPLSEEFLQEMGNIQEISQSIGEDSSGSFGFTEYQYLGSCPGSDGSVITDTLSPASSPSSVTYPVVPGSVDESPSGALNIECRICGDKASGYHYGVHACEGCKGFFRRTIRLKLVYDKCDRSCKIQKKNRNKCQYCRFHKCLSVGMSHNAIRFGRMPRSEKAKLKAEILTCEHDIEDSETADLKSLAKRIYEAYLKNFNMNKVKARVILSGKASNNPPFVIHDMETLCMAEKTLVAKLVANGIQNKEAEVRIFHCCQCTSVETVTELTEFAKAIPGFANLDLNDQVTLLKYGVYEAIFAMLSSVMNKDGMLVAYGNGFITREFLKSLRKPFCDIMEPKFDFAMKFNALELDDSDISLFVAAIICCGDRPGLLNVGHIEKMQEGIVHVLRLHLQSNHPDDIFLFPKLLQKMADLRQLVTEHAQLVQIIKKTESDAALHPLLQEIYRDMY
Nature of the data set: Agonist activity at human PPARalpha transfected in COS-7 cells assessed luciferase activity measured after 24 hrs by cell based luciferase transactivation assay. Put shortly: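 Transient transfection of COS-7 cells with human PPARα, PPARγ or PPARδ plus luciferase reporter; constitutive Renilla luciferase also read. Three or more independent experiments in triplicate (N ≥ 9).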

The nature of data set [22]: Toxicity in OVX-induced bone loss C57BL/6 mouse model assessed as change in body weight at 10 mg/kg, po for 6 weeks. It is filed as organism-based. Conditions: in vivo, 1008 h. Put shortly: as §3
Data set [23] concerns Mesenchymal stem cells. As to the kind of experiment: Induction of adipogenesis differentiation in human Mesenchymal stem cells at 10 uM incubated for 21 days by […] staining-based microscopic analysis. Conditions: time 21.0 day. The data set is classed as functional, cell-based.
Data set [24] is described as follows: Cytotoxicity against human HEK293T/17 cells assessed as reduction in cell viability incubated for 24 hrs by MTT assay. It is filed as cell-based. Conditions: hek293t/17, 24 h. Put shortly: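 HEK 293T/17 cultures were exposed to drug for 24 h and viability was read by standard MTT. Doses came from serial dilution in medium, top dose 100 μM. Controls were medium only, a DMSO vehicle at its highest level (0.1% in medium before adding to cells), and H2O2 as a toxic control. Runs were in quadruplicate (N = 4), reported as mean with SD and compared to 0 μM by two-tailed P.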

Data set [25] addresses T4, Peroxisome proliferator-activated receptor alpha (Homo sapiens) (UniProt Q07869).
T4 sequence (whole entry): T3 sequence (Q07869 whole entry)
Nature of the data set: Agonist activity at human PPARalpha transfected in COS-7 cells assessed maximum luciferase activity measured after 24 hrs by cell based luciferase transactivation assay relative to gemfibrozil. As to conditions: filed as agonist. Put shortly:
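Transient transfection of COS-7 cells with human PPARα, PPARγ or PPARδ plus luciferase reporter; constitutive Renilla luciferase also read. […] Three or more independent experiments in triplicate (N ≥ 9).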

Activity calls are given as the source filed them. No cut-off for these calls is given here.

As to `Cc1cc(N(C)Cc2sc(-c3ccc(C(F)(F)F)cc3)nc2C)ccc1/C=C/C(=O)O`, the Activity result in data set [1] is recorded as “Non-Toxic”; in data set [3], “Toxic”; in data set [7], “Toxic”; in the data set with Mesenchymal stem cells [9], “Toxic”; in data set [11] it was “Toxic”; with L929 [14], “Toxic”. Moreover, the Activity entry in the data set on L929 [17] is reported as “Non-Toxic”; in [18] it was “Toxic”; in data set [22] it was “Toxic”. The result with Mus musculus [2], with Mesenchymal stem cells [6], in the data set on Mus musculus [8], in the data set with Mesenchymal stem cells [10], in the data set on Mesenchymal stem cells [12] and in the data set on Mus musculus [19] was Active. The outcome in the data set with Mesenchymal stem cells [4], in the data set with Mesenchymal stem cells [16] and with Mesenchymal stem cells [23] was inactive. Also, the figures for the EC50 result in data set [5] (cos-7), in [13] and in data set [21] (cos-7) were “Not Active”, 335 nM and “Not Active”, respectively. The Stability result in data set [15] was “Stable”. In addition, the selectivity ratio in [20] stood at 250.

In the case of `Cc1cc(SCc2sc(-c3ccc(C(F)(F)F)c(F)c3)nc2C)ccc1OCC(=O)O`, the EC50 in data set [5] (read-out: EC50) came out at 9530 nM; in data set [21] (read-out: EC50), 2500 nM. In addition, the Activity entry (in data set [7]; with Mesenchymal stem cells [9]; in the data set with L929 [14]; with L929 [17]; in data set [24]) was “Toxic” each time. Also, the result in the data set with Mus musculus [8], in the data set with Mesenchymal stem cells [10] and in the data set on Mesenchymal stem cells [12] was Active. In addition, the result in the data set with Mesenchymal stem cells [16] and in the data set with Mesenchymal stem cells [23] was inactive. Further, the Emax in data set [25] is more than 108%.
